How the values were obtained:
Phosphodiesterase 4A = molecular target: T1, Phosphodiesterase 4A (Sus scrofa, UniProt O77823); experiment: Inhibitory potency against pig aortic PDE IV
T1 sequence (O77823 whole entry): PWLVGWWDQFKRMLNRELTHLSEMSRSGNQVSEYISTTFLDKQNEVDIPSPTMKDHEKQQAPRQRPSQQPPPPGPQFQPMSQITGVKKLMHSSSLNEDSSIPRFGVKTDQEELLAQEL
Summary of the method: (§1)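 Pig aortic PDE isozymes were separated by DEAE-trisacryl anion-exchange chromatography. PDE III was assayed in the presence of rolipram (10 µM) and PDE IV in the presence of siguazodan (10 µM) to exclude cross-contamination.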

Cavia porcellus [1] = experiment: In vivo bronchodilator effect on histamine-induced bronchospasm in anaesthetized guinea pigs at 20 ug intravenous dose; type: functional
Cavia porcellus [2] = species on record: Cavia porcellus; experiment: Inhibition of superoxide O2-generation from guinea pig peritoneal eosinophils; type: functional
Summary of the method: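 Guinea pig peritoneal eosinophils (10^6/well) were incubated for 45 min at 37 °C in HBSS with p-iodonitrotetrazolium violet (0.5 mg/mL). Superoxide was measured as SOD-inhibitable dye reduction: cells were pelleted and dissolved overnight at room temperature in DMSO/0.6 M HCl, and absorbance was read at 492 nm.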

Cavia porcellus [3] = experiment: In vivo bronchodilator effect on histamine-induced bronchospasm in anaesthetized guinea pigs at 50 ug intravenous dose; type: functional
Cavia porcellus [4] = experiment: In vivo bronchodilator effect on histamine-induced bronchospasm in anaesthetized guinea pigs at 10 ug intravenous dose; type: functional
[5] = Inhibitory potency against pig aortic PDE III.; design: species or system Sus scrofa; summary of the method: as §1
[6] = molecular target: Phosphodiesterase 1 (Sus scrofa); experiment: Inhibitory potency against pig aortic PDE I.
Cavia porcellus [7] = experiment: In vivo bronchodilator effect on histamine-induced bronchospasm in anaesthetized guinea pigs at 100 ug intravenous dose; type: functional
Cavia porcellus [8] = experiment: In vivo bronchodilator effect on histamine-induced bronchospasm in anaesthetized guinea pigs at 200 ug intravenous dose; type: functional
Phosphodiesterase 4 [9] = molecular target: T2, Phosphodiesterase 4 (Homo sapiens, UniProt P27815+Q08499+Q07343+Q08493); experiment: Inhibition of guinea pig PDE IV; type: protein assay, Cavia porcellus; settings: target entry is the homologue from another species
Phosphodiesterase 4 [10] = molecular target: T2, Phosphodiesterase 4; experiment: Inhibition of solubilized eosinophil PDE IV; type: protein assay, Cavia porcellus

COc1ccc(C(=O)Nc2c(F)c(F)nc(F)c2F)cc1OC1CCCC1
IC50 (Phosphodiesterase 4A): 0.55 µM

COc1ccc(C2CNC(=O)C2)cc1OC1CCCC1 (centres undefined) [ROLIPRAM]
Duration (Cavia porcellus [1]): 29 min | Reduction (Cavia porcellus [1]): 48% | IC50 (Cavia porcellus [2]): 160 nM | Duration (Cavia porcellus [3]): 38 min | Reduction (Cavia porcellus [3]): 58% | Duration (Cavia porcellus [4]): 15 min | Reduction (Cavia porcellus [4]): 15%

COc1ccc(C(=O)Nc2c(C)noc2C)cc1OC1CCCC1
IC50 (Phosphodiesterase 4A): 0.45 µM

COc1ccc(C(=O)Nc2ccccc2[N+](=O)[O-])cc1OC1CCCC1
IC50 [5]: > 200 µM | IC50 (Phosphodiesterase 4A): 0.25 µM

COc1ccc(C(=O)Nc2cnccc2Cl)cc1OC1CCCC1
IC50 (Phosphodiesterase 4A): 0.12 µM

COc1ccc(C(=O)Nc2ncccc2C)cc1OC1CCCC1
IC50 (Phosphodiesterase 4A): 3.1 µM

COc1ccc(C(=O)Nc2c(Cl)c(F)nc(F)c2Cl)cc1OC1CCCC1
IC50 (Phosphodiesterase 4A): 0.02 µM

COC(=O)c1ccccc1NC(=O)c1ccc(OC)c(OC2CCCC2)c1
IC50 [5]: > 40 µM | IC50 [6]: > 40 µM | IC50 (Phosphodiesterase 4A): 3 µM

COc1ccc(C(=O)Nc2ccccc2F)cc1OC1CCCC1
IC50 [5]: > 1000 µM | IC50 [6]: > 1000 µM | IC50 (Phosphodiesterase 4A): 10.7 µM

COc1ccc(C(=O)Nc2ccc(Cl)cc2)cc1OC1CCCC1
IC50 [5]: > 1000 µM | IC50 [6]: > 1000 µM | IC50 (Phosphodiesterase 4A): > 1000 µM

COc1ccc(C(=O)Nc2cccc(Cl)c2Cl)cc1OC1CCCC1
IC50 [5]: > 200 µM | IC50 [6]: > 200 µM | IC50 (Phosphodiesterase 4A): > 200 µM

COc1ccc(C(=O)Nc2ccccn2)cc1OC1CCCC1
IC50 (Phosphodiesterase 4A): 1 µM

COc1ccc(C(=O)Nc2ccccc2Cl)cc1OC(=O)c1ccccc1
IC50 (Phosphodiesterase 4A): > 1000 µM

COc1ccc(C(=O)Nc2c(F)cnc(F)c2F)cc1OC1CCCC1
IC50 (Phosphodiesterase 4A): 0.085 µM

COc1ccc(C(=O)Nc2ccc(C)cc2)cc1OC1CCCC1
IC50 [5]: > 200 µM | IC50 [6]: > 200 µM | IC50 (Phosphodiesterase 4A): > 200 µM

COc1ccc(C(=O)Nc2c(F)cccc2F)cc1OC1CCCC1
Duration (Cavia porcellus [7]): 18 min | Reduction (Cavia porcellus [7]): 29% | IC50 [5]: > 1000 µM | IC50 [6]: > 1000 µM | Duration (Cavia porcellus [8]): 48 min | Reduction (Cavia porcellus [1]): 54% | IC50 (Phosphodiesterase 4A): 0.07 µM | IC50 (Phosphodiesterase 4 [9]): 66 nM | IC50 (Cavia porcellus [2]): 580 nM | IC50 (Phosphodiesterase 4 [10]): 18 nM

COc1ccc(C(=O)Nc2c(Cl)cccc2Cl)cc1OC1CC2CCC1C2 (centres undefined)
IC50 (Phosphodiesterase 4A): 0.01 µM

CCCCOc1cc(C(=O)Nc2c(Cl)cncc2Cl)ccc1OC
Duration (Cavia porcellus [7]): 34 min | Reduction (Cavia porcellus [7]): 52% | Duration (Cavia porcellus [8]): 32 min | Reduction (Cavia porcellus [1]): 78% | IC50 (Phosphodiesterase 4A): 0.008 µM | IC50 (Phosphodiesterase 4 [9]): 8.5 nM | IC50 (Cavia porcellus [2]): 480 nM | IC50 (Phosphodiesterase 4 [10]): 2.5 nM

COc1ccc(C(=O)Nc2c(Cl)cncc2Cl)cc1OC1CC2CCC1C2 (stereo in doubt; (-)16f)
IC50 (Phosphodiesterase 4A): 0.001 µM

COc1ccc(C(=O)Nc2c(F)cccc2Cl)cc1OC1CCCC1
IC50 [5]: > 1000 µM | IC50 [6]: > 1000 µM | IC50 (Phosphodiesterase 4A): 0.24 µM

COc1ccc(C(=O)Nc2ncccn2)cc1OC1CCCC1
IC50 (Phosphodiesterase 4A): 3.5 µM

COc1ccc(C(=O)Nc2cccnc2)cc1OC1CCCC1
IC50 (Phosphodiesterase 4A): 0.55 µM

COc1ccc(C(=O)Nc2nccs2)cc1OC1CCCC1
IC50 (Phosphodiesterase 4A): 6.5 µM

COc1ccc(C(=O)Nc2c(C)nsc2C#N)cc1OC1CCCC1
IC50 (Phosphodiesterase 4A): 0.2 µM

COc1ccc(C(=O)Nc2c(Cl)ncnc2Cl)cc1OC1CCCC1
IC50 (Phosphodiesterase 4A): 0.4 µM

COc1ccc(C(=O)Nc2c(Br)cncc2Br)cc1OC1CCCC1
IC50 (Phosphodiesterase 4A): 0.007 µM

COc1ccc(C(=O)Nc2c(F)cccc2F)cc1OC1CCCCC1
IC50 (Phosphodiesterase 4A): 0.4 µM

COc1ccc(C(=O)Oc2c(Cl)cccc2Cl)cc1OC1CCCC1
IC50 (Phosphodiesterase 4A): > 1000 µM

COc1ccc(C(=O)Nc2c(C)nsc2C)cc1OC1CCCC1
IC50 (Phosphodiesterase 4A): 0.5 µM

COc1ccc(C(=O)Nc2c(Cl)cncc2Cl)cc1OC1CC2CCC1C2 (stereo in doubt; (+)16g)
IC50 (Phosphodiesterase 4A): 0.001 µM

COc1ccc(C(=O)Nc2ccncc2Cl)cc1OC1CCCC1
Duration (Cavia porcellus [8]): 15 min | Reduction (Cavia porcellus [1]): 26% | IC50 (Phosphodiesterase 4A): 0.016 µM | IC50 (Phosphodiesterase 4 [9]): 16 nM | IC50 (Cavia porcellus [2]): 30 nM | IC50 (Phosphodiesterase 4 [10]): 2 nM

COc1ccc(C(=O)Nc2ccccc2C(F)(F)F)cc1OC1CCCC1
IC50 [5]: > 1000 µM | IC50 [6]: > 1000 µM | IC50 (Phosphodiesterase 4A): 3.1 µM

COc1ccc(C(=O)Nc2ccccc2Cl)cc1OC(=O)C(C)(C)C
IC50 (Phosphodiesterase 4A): > 1000 µM

COc1ccc(C(=O)Nc2cc(Cl)ccc2Cl)cc1OC1CCCC1
IC50 [5]: > 200 µM | IC50 (Phosphodiesterase 4A): 0.5 µM

COc1ccc(C(=O)Nc2c(C)nsc2Br)cc1OC1CCCC1
IC50 (Phosphodiesterase 4A): 0.5 µM

COc1ccc(C(=O)Nc2c(F)c(F)nc(F)c2Cl)cc1OC1CCCC1
IC50 (Phosphodiesterase 4A): 0.1 µM

— ChEMBL document CHEMBL1127531, “Selective type IV phosphodiesterase inhibitors as antiasthmatic agents. The syntheses and biological activities of 3-(cyclopentyloxy)-4-methoxybenzamides and analogues” (J Med Chem, 1994)
